Assay [1] has as its target Glutamate NMDA receptor; Grin1/Grin2b (Rattus norvegicus, UniProt P35439+Q00960). As to the kind of experiment: Antagonistic activity for suppression of membrane current response elicited by fixed concentration of glycine and glutamate in Xenopus oocyte expressing N-methyl-D-aspartate glutamate receptor 1/2B. It is filed as functional. In a few lines:
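Xenopus oocytes expressing cloned NR1A/NR2B, superfused with frog's Ringer (10 mM HEPES, 115 mM NaCl, 0.9 mM CaCl2, 1 mM KCl, pH 7.2) containing 1 μM glycine plus 100 μM glutamate, with increasing antagonist. Washes of 4–6 min between stimulations. IC50 from five-point concentration-inhibition curves, sigmoidal fit, assuming competitive inhibition. Mean (SE) of ≥3 experiments.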

Assay [2] has as its target Glutamate receptor ionotropic, NMDA 1 (Rattus norvegicus, UniProt P35439). As to the kind of experiment: Displacement of [3H]-5-7 dichlorokynurenic acid ([3H]- DCKA) from N-methyl-D-aspartate glutamate receptor glycine site of rat brain membrane homogenate. It is filed as tissue-based. The essentials: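 Rat brain membranes kept at -80 °C, thawed, washed in HEPES-KOH 50 mM pH 7.5. About 0.1 mg protein incubated 30 min at 4 °C with 20 nM [3H]-DCKA and increasing probe; nonspecific binding with 1 mM glycine. Filtration, then scintillation counting. Logistic fit; Ki by Cheng-Prusoff (KD 35 nM). Mean (SE) of ≥3 experiments.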

This passage reports IC50 and Ki results from ChEMBL document CHEMBL1132451, “Evaluation and biological properties of reactive ligands for the mapping of the glycine site on the N-methyl-D-aspartate (NMDA) receptor” (J Med Chem, 1999).

SMILES strings stand for the structures. pIC50, pKi: −log10 of the molar value. Where only a bound is given, the exact number is not on record here.

Glutamate NMDA receptor; Grin1/Grin2b, sequence (Q00960 whole entry, other chains not shown, the tested form may be a part): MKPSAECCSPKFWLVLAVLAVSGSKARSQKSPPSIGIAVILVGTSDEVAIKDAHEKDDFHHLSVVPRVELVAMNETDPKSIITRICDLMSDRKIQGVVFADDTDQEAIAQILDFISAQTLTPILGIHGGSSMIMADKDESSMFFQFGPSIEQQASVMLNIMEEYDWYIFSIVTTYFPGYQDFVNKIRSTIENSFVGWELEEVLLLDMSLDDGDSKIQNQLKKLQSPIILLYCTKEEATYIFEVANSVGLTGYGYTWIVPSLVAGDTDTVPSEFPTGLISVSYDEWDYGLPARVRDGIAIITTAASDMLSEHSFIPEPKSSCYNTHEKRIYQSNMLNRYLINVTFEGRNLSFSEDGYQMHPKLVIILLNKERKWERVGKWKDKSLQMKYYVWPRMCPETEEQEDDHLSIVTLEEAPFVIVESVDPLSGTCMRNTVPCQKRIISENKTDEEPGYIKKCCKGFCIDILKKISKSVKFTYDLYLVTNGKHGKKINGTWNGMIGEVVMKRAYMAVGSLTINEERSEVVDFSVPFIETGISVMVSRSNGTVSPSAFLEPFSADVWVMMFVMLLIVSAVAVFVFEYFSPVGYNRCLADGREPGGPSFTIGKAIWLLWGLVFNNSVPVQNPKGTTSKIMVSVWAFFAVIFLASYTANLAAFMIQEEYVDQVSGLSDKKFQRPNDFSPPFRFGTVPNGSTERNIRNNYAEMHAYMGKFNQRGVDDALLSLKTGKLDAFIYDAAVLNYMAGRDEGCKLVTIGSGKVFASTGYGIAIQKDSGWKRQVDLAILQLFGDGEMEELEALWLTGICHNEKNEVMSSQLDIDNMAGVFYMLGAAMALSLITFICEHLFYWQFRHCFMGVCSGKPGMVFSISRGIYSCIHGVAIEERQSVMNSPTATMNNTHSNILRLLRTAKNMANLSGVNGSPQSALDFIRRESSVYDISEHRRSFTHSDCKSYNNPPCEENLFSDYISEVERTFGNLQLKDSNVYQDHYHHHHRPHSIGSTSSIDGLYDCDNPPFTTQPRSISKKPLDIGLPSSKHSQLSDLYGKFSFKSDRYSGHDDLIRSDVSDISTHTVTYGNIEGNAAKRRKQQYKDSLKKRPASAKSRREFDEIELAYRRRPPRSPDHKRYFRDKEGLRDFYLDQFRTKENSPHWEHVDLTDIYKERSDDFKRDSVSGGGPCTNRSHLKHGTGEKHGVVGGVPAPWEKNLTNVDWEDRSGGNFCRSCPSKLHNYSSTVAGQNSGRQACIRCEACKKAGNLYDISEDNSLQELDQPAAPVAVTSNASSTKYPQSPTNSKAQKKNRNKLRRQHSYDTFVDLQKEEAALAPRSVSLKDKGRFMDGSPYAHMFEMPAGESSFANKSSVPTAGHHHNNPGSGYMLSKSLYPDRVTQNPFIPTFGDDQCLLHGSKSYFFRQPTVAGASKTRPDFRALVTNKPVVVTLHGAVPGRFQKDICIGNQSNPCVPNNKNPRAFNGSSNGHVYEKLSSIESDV

The term pIC50 denotes −log10 of the IC50, conventionally taken in molar units. The term pKi denotes the Ki on a negative log10 scale, so that one unit is a factor of ten. A high value points to a small Ki. Take `O=C(CCl)Nc1c(-c2cccc(Oc3ccccc3)c2)c(=O)[nH]c2cc(Cl)ccc12`: the pIC50 in assay [1] was under 4.00. The compound further showed a pKi in assay [2] of 6.67.
With `O=C(Oc1c(-c2cccc(Oc3ccccc3)c2)c(=O)[nH]c2cc(Cl)ccc12)c1ccc(S(=O)(=O)F)cc1`, the pIC50 in assay [1] is 5.62. In assay [2], this compound gave a pKi of 7.62.
As to `O=C(CCl)Nc1ccc2c(O)c(-c3cccc(Oc4ccccc4)c3)c(=O)[nH]c2c1`, the negative logarithm of the IC50 (pIC50) in assay [1] was 4.42. In addition, the pKi in assay [2] was 6.56.
The matching figures for `O=C(CCl)Nc1cccc(-c2c(O)c3ccc(Cl)cc3[nH]c2=O)c1`: 6.81 and 7.38.
With `O=C(CCl)Nc1cccc(Oc2cccc(-c3c(O)nc4cc(Cl)ccc4c3O)c2)c1`, the pIC50 in assay [1] is 7.41. In addition, the pKi in assay [2] was 7.86.
In the case of `N#[N+]c1ccc2c(O)c(-c3cccc(Oc4ccccc4)c3)c(O)nc2c1`, the pKi in assay [2] was under 6.00.
With `O=c1[nH]c2cc(Cl)ccc2c(O)c1-c1cccc(N=C=S)c1`, the pIC50 in assay [1] is 6.70. In assay [2], this compound gave a pKi of 7.32.
`O=C(CCl)Nc1ccccc1Oc1cccc(-c2c(O)nc3cc(Cl)ccc3c2O)c1`: the pIC50 in assay [1] is 7.62. The same compound had a pKi in assay [2] of 8.15.
As to `O=C(CCl)Nc1ccc2c(OC(=O)CCl)c(-c3cccc(Oc4ccccc4)c3)c(=O)[nH]c2c1`, the pIC50 in assay [1] is 4.20. In assay [2], the pKi was 6.37.
The matching figures for `O=c1[nH]c2cc(Cl)ccc2c(O)c1-c1cccc(Oc2ccccc2)c1`: 7.74 and 7.85.
For `O=c1[nH]c2cc(Cl)ccc2c(O)c1-c1cccc(NCCS(=O)(=O)F)c1` the same measures were 6.47 and 7.62.
As for `O=c1[nH]c2cc(Cl)ccc2c(O)c1-c1cccc(Oc2ccccc2NCCS(=O)(=O)F)c1`, the negative-log IC50 (pIC50) in assay [1] is 7.49. The compound further had a pKi in assay [2] of 7.57.
Take `O=c1[nH]c2cc(N=C=S)ccc2c(O)c1-c1cccc(Oc2ccccc2)c1`: the pIC50 in assay [1] was 4.62. This compound gave a pKi in assay [2] of 7.19.
